What all share (format): functional, cell-based
In one assay the test system is HCT-116. Kind of assay: Antiproliferative activity against human HCT-116 cells assessed as inhibition of cell growth after 48 hrs by MTT assay. To be noted: HCT-116, 48 h. In outline: (§1)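 Cells grown in RPMI-1640 with 10% heat-inactivated FBS at 37 °C, 5% CO2, seeded at 8×10^3/well, treated 48 h with compound at 20, 200, 400, 1000 μM or DMSO vehicle. MTT (5 mg/mL solution) added for 4 h at 37 °C; absorbance read at 570 nm. IC50 from three independent experiments, mean ± SD.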
(In general: Tetrazolium assays rely on reduction of a dye to a coloured formazan, in cell work by metabolically active cells.)

In another assay the test system is B16. Nature of the assay: Antimigratory activity against mouse B16 cells assessed as inhibition of cell migration at 6.25 to 25 uM measured after 24 hrs by scratch wound healing assay. The conditions noted are these: dose 6.25-25 µM. In outline:
(§2)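 Near-confluent monolayers (1.5×10^5 cells per well, RPMI-1640 + 10% FBS) scratched with a pipette tip, washed twice with serum-free RPMI-1640, then exposed to compound in fresh FBS-containing medium (DMSO solvent control) for 24 h. Wounds photographed by inverted microscopy; migration expressed as wound width at 24 h / wound width at 0 h (%). Triplicate.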

Another assay has as its system K562. Kind of assay: Antiproliferative activity against human K562 cells assessed as inhibition of cell growth after 48 hrs by MTT assay. The conditions noted are these: K562, 48 h. A digest of the protocol:
as §1

The test system of a further assay is B16-F10. Nature of the assay: Antimigratory activity against mouse B16-F10 cells assessed as inhibition of cell migration at 6.25 to 25 uM measured after 24 hrs by scratch wound healing assay. To be noted: dose 6.25-25 µM. A digest of the protocol:
as §2

The source made the active and inactive calls. No cut-off for these calls is given here.

The IC50 is the concentration that inhibits the measured activity by half.

As to `CCCCCCCCCCCCC/C=C/[C@@H](O)[C@@H](N)CO[C@@H]1O[C@H](CO)[C@@H](O[C@@H]2O[C@H](CO[C@]3(C(=O)O)C[C@H](O)[C@@H](NC(C)=O)[C@H]([C@H](O)[C@H](O)CO)O3)[C@H](O)[C@H](O)[C@H]2O)[C@H](O)[C@H]1O`, the values for the IC50 in the assay on HCT-116 and in the assay with K562 were 150 µM and 149 µM, respectively. The inhibition entry with B16 and in the assay with B16-F10 was “Active” each time.
As to `CCCCCCCCCCCCC/C=C/[C@@H](O)[C@H](CO[C@@H]1O[C@H](CO)[C@@H](O[C@@H]2O[C@H](CO[C@]3(C(=O)O)C[C@H](O)[C@@H](NC(C)=O)[C@H]([C@H](O)[C@H](O)CO)O3)[C@H](O)[C@H](O)[C@H]2O)[C@H](O)[C@H]1O)NC(=O)CCCCCCCCCCCCCCCCC`, the IC50 in the assay with HCT-116 and with K562 was 201 µM in each case. The inhibition result in the assay on B16 and in the assay with B16-F10 was “Active” throughout.
